Bioassay records from PubChem BioAssay.
HIF activator: HIF pathway transcriptional activators, primary screen, cell-based, U2OS HRE-luciferase, luminescence | AID 1910, 2009 | 0.32% of 300,000 active | activation, % at 7.5 µM (by protocol) | U2OS HRE-luciferase reporter; normalized: DMSO 0%, desferrioxamine 100%;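 active = mean activation of at least 10% of the iron chelator positive control signal, with at least half of replicates also reaching 10%; inconclusive = mean and replicate majority disagree about reaching 10%; inactive = mean and most replicates under 10%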
ARNT TACC3 PPI: disruptors of ARNT/TACC3 protein interaction, primary screen, biochemical, AlphaScreen, single concentration; Transforming acidic coiled-coil-containing protein 3 (Homo sapiens), Q9Y6A5; AlphaScreen His-ARNT PAS-B/GST-TACC3 binding, luminescence; TACC3 fragment carries E629A point mutation; inhibition, % at 9.99 µM; 0.66% of 390,000 active;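 active = mean inhibition of replicates at least 50% and at least half of replicates each reaching 50%; inconclusive = half or more replicates reach 50% but mean below 50%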;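 also: 0% = complete ARNT plus TACC3 wells and 100% = ARNT alone without TACC3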
T cruzi inh: inhibitors of intracellular T. cruzi growth, primary screen, luminescence, NIH3T3 host cells. T. cruzi beta-gal in NIH3T3, 90 h. inhibition, % (concentration not given with the values). 1.4% of 300,000 active;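 active = mean inhibition across valid replicates above about 55%, limit read from the data; inconclusive = mean below that limit but half or more replicates reach it; inactive = mean below it, under half of replicates reach it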;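 also: signal also drops with host cell toxicity which is not excluded here; 0% = plate median of DMSO wells and 100% = zero luminescence signal; higher percent means less beta-gal luminescence so fewer parasites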
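Material: NIH/3T3 host cells with β-galactosidase reporter T. cruzi; Input: 5,000 host fibroblasts per well; Medium: DMEM, 2% fetal bovine serum; Compound: 50 nL DMSO compound solution per well; Schedule: 3 h host attachment, then at least 90 h co-culture; Detection: luminescent β-galactosidase signal after 60 min lysis.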
AI-2 QS modul: Vibrio harveyi AI-2 quorum sensing modulators, primary screen, JMH597 strain, luminescence/OD600 ratio; Vibrio harveyi JMH597 AI-2 luminescence/OD600 ratio, 9 h; active compounds read low; strain lacks LuxN and CqsS sensors; 0 = neutral-control median; activity change, % at 7.5 µM; 0.4% of 300,000 active; AID 2094, 2009; in the data active = activity change below about -75%, passing the limit was not always enough; inconclusive = no clear call, values can overlap the other calls;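 also: luminescence divided by OD600 gain over 9 h not by final OD600 alone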
* marks the source's active call; other numbers are inactive results; ? = inconclusive; · = not tested or not shown. Rows were chosen to be rich in hits. Some 2% of all compounds tested hit in one or more screens of this group.

SMILES	HIF activator	ARNT TACC3 PPI	T cruzi inh	AI-2 QS modul
CCCCCCCNC(=O)c1cc(-c2ccncc2)nc2ccccc12	-5	-6	57*	2
CC(Oc1ccc(Cl)cc1Cl)c1nc(-c2ccc(NC(=O)c3ccncc3)cc2)no1 (stereo not given)	-1	-2	55*	4
CC(C)(C)C(C(Oc1ccc(Cl)cc1)n1cncn1)n1nnnc1C(c1cccc(Cl)c1)N1CCCCC1 (stereo not given)	-2	·	55*	156
Cc1cc(C(=O)N/N=C/c2ccc(-c3ccccc3Cl)o2)n[nH]1	2	-1	62*	42
CO[C@H]1CC[C@@H]2CCOc3c(C#N)cccc3C(=O)N(C)[C@@H](C)C(=O)N(C)C[C@H]1O2	·	3	·	·
CN(C)C(=O)C[C@@H]1CC[C@H]2[C@H](COc3ccc(NC(=O)c4cnccn4)cc3C(=O)N2C)O1	·	3	·	·
C[C@H]1CN([C@@H](C)CO)C(=O)c2cc(C#CC3CC3)cnc2O[C@H]1CN(C)C(=O)CC1CC1	·	26	·	·
C[C@@H]1CN([C@@H](C)CO)C(=O)c2cccc(NC(=O)c3cnccn3)c2O[C@H]1CN(C)Cc1ccncc1	·	0	·	·
CC(C)c1ccc(C2C3=C(CC(C)(C)CC3=O)NC3=C2C(=O)c2ccccc23)cc1 (stereo not given)	0	3	58*	19
Cc1ccc(CSc2nc3ccncc3[nH]2)cc1	-2	-1	16	-77*
O=C(Cc1cccc2ccccc12)NN1C(=O)CSC1=S	-1	-7	-5	-3
CC=Cc1ccc2n(c1=O)C[C@@H]1[C@@H](CO)[C@H](C(=O)NCc3ccc(F)cc3)[C@H]2N1CCC (mixture of isomers)	·	-3	·	·
COc1ccc(C(=O)NC(=S)NNC(=O)c2cnccn2)cc1OC	0	63*	-5	30
Cc1ccc2nc(C)cc(Nc3ccc([N+](=O)[O-])cc3)c2c1	-3	·	-46	18
O=C(N/N=C/c1c(O)ccc2ccccc12)c1ccc[n+](CCO)c1	0	64*	9	10
O=C1c2ccccc2C2=Nc3ccccc3SC(c3ccc(Cl)cc3)C12 (stereo not given)	0	3	47	40
COc1ccc(NC(=O)N(C)C[C@@H]2OCCCC[C@H](C)Oc3ccc(NC(=O)c4ccncc4)cc3C(=O)N([C@H](C)CO)C[C@H]2C)cc1	·	3	·	·
O=[N+]([O-])c1c(Nc2ccccc2O)cc(Cl)c2nonc12	-39	15	59*	?
Cc1[nH]cnc1C(=O)N/N=C/c1ccc([N+](=O)[O-])s1	-2	18	57*	?
Cc1noc(C)c1S(=O)(=O)Nc1ccc2c(c1)C(=O)N([C@H](C)CO)C[C@H](C)[C@H](CN(C)C(=O)NC1CCCCC1)OCCCC[C@@H](C)O2	·	0	·	·
C[C@H]1CN([C@@H](C)CO)S(=O)(=O)c2ccc(C3=CCCC3)cc2O[C@H]1CN(C)CC1CCOCC1	·	-13	·	·
COCCN(CCOC)S(=O)(=O)c1ccc(C(=O)Nc2nnc(C)o2)cc1	0	57*	-4	-11
CN(C)C(=S)Nc1nc2ccccc2s1	2	3	57*	46
CCNC(=O)C[C@@H]1CC[C@@H]2[C@H](COC[C@H](O)CN2Cc2ccncc2)O1	·	13	·	·
C[C@@H]1CN([C@H](C)CO)C(=O)c2cc(NC(=O)c3ccccc3)ccc2O[C@@H](C)CCCCO[C@H]1CN(C)Cc1ccc(C(F)(F)F)cc1	·	-20	·	·
SMILES	HIF activator	ARNT TACC3 PPI	T cruzi inh	AI-2 QS modul
C[C@@H]1CN([C@@H](C)CO)S(=O)(=O)c2ccc(C3=CCCCC3)cc2O[C@H]1CN(C)S(=O)(=O)c1cn(C)cn1	·	20	·	·
CCN(Cc1ccc(C#CCCO)cc1)CC1CCCN(CCc2cccc(F)c2)C1 (stereo not given)	-8	-1	64*	15
CCCCN(C(=O)c1c(C)[nH]c(C(=O)OCC)c1C)c1ccccc1	10*	-2	5	15
CC(=O)NC(=S)NNC(=O)C(c1ccccc1)c1ccccc1	-1	5	17	-87*
CC(C)(C)c1ccc(CN2C3=NCCCN3c3ccccc32)cc1	0	3	69*	40
COc1ccc(NC(=O)Nc2cccc3c2O[C@@H](CN(C)C(=O)Nc2ccccc2)[C@H](C)CN([C@H](C)CO)C3=O)cc1	·	2	·	·
CCc1ccc(OCCNC(=O)c2cccs2)cc1	-7	2	0	-79*
C[C@@H]1CN([C@H](C)CO)C(=O)Cc2cc(NC(=O)Nc3ccc(F)cc3)ccc2O[C@@H]1CN(C)C	·	-4	·	·
Cc1ccc2c(c1)cc(C(=O)NCc1ccccc1)n2C	23*	33	-7	-11
Cc1nc(N)nc(N)c1/C=C/C(C)(C)c1ccc(Cl)cc1	-2	1	60*	-89*
O=C(COC(=O)c1ccccc1Nc1ccccc1)NCc1ccccc1Cl	683*	-1	-16	44
COc1ccccc1NC(=O)/C=C1\SCC(=O)N1C	-1	-4	71*	2
CC(C)Oc1cccc(C(=O)C2CCCN(Cc3cnn(C(C)C)c3)C2)c1 (stereo not given)	0	-6	78*	4
Nc1nonc1-n1nnc(C(=O)N/N=C/c2cc(Br)ccc2O)c1CNc1ccccc1	7	-51	59*	9
C[C@H]1CN([C@@H](C)CO)C(=O)c2cccc(NC(=O)c3ccc(-c4nccs4)cc3)c2O[C@@H]1CN(C)S(=O)(=O)c1ccc(Cl)cc1	·	-4	·	·
O=C(C1=C[C@H](c2ccc(C(F)(F)F)cc2)C[C@H](OCc2ccc(CO)cc2)O1)N1CCN(Cc2ccc3c(c2)OCO3)CC1	0	-4	65*	19
S=c1[nH]c2ccc3ccccc3c2[nH]1	0	·	-22	4
CCN(CC)c1ccc(C(=O)NNC(=O)CCNC(=O)c2ccccc2)cc1	·	3	·	·
O=C(CO/N=C/c1c(Cl)cccc1Cl)NNC(=O)c1cccc(Cl)c1	-1	-3	-12	5
COc1ccc(-c2nnc(NC(=O)C3CCCN3S(=O)(=O)c3cccs3)o2)cc1 (stereo not given)	0	24	-10	16
O=C(NNC(=O)c1ccccn1)c1cccc([N+](=O)[O-])c1	0	67*	1	-28
O=c1cc(CN2CCN(C/C=C/c3ccccc3)CC2)c2cc(O)c(-c3ccccc3)cc2o1	0	-4	39	21
O=C(/C(=C/c1ccc(Cl)cc1)c1nc2ccccc2[nH]1)c1cccs1	-4	5	59*	23
Cc1ccc(-c2cc(C(F)F)n3ncc(C(=O)N4CCN(c5ccccn5)CC4)c3n2)cc1	0	·	60*	21
Cc1ccc(C(=O)O/N=C(\N)Cc2cccs2)c(Cl)c1	-1	·	2	-89*
SMILES	HIF activator	ARNT TACC3 PPI	T cruzi inh	AI-2 QS modul
Cc1cccc(C(=O)Nc2nnc(C3=COCCO3)o2)c1	0	55*	-11	31
COc1cccc(C(C[N+](=O)[O-])c2c(C)[nH]n(-c3ccccc3)c2=O)c1 (stereo not given)	55*	20	-2	?
CCNC(=O)C[C@@H]1CC[C@H]2[C@H](COc3ccc(NC(=O)Nc4cccc(OC)c4)cc3C(=O)N2C)O1	·	5	·	·
C[C@@H]1CN([C@H](C)CO)C(=O)c2c(c3ccccc3n2C)-c2ccccc2CO[C@@H]1CN(C)Cc1cccc(C(=O)O)c1	·	7	·	·
COCC(=O)N1C[C@@H](C)[C@H](OC)CN(C)C(=O)c2ccc(NC(=O)c3ccccc3)cc2OC[C@H]1C	·	-2	·	·
CN(CC(=O)Nc1ccccc1Cl)C(=O)COC(=O)C1CC1	0	-7	0	12
